{"data": "Measured values collected from several papers"}
{"SMILES": "N#Cc1ccc(C[C@H](Nc2ncc(-c3ccc(F)cc3)o2)C(=O)N2CCc3ccccc32)cc1", "test system": "aqueous buffer", "conditions": "2 h, pH 7.4, 37 °C", "measurement": "kinetic solubility", "result": "1.8 µM"}
{"SMILES": "O=c1c(O[C@@H]2O[C@H](CO)[C@H](O)[C@H](O)[C@H]2O)c(-c2ccc(O)c(O)c2)oc2cc(O)cc(O)c12", "test system": "Caco-2", "conditions": "100 µg/mL", "measurement": "Papp A→B", "result": "0.383 ×10⁻⁶ cm/s"}
{"SMILES": "Cc1cc(C)c(CNC(=O)c2cc(Cl)c3c(c2C)O[C@@](C)([C@H]2CC[C@H](N(C)C)CC2)O3)c(=O)[nH]1", "test system": "Caco-2", "conditions": "10 µM", "measurement": "Papp B→A", "result": "20.4 ×10⁻⁶ cm/s"}
{"SMILES": "COc1cc(C2Oc3cc([C@H]4Oc5cc(O)cc(O)c5C(=O)[C@@H]4O)ccc3OC2CO)ccc1O (some centres unmarked)", "test system": "Caco-2", "conditions": "100 µg/mL, 2 h", "measurement": "Papp B→A", "result": "17.2 ×10⁻⁶ cm/s"}
{"SMILES": "COc1ccc(-c2nn(-c3ccccc3)cc2C=NNc2cn[nH]c(=O)c2Cl)cc1", "target or system": "Jurkat", "test": "cell growth or viability, imaging", "measurement": "CC50", "result": "> 40 µM"}
{"SMILES": "CC[C@H](C)[C@H](NC(=O)[C@H](CCC(=O)O)NC(=O)[C@H](CCC(=O)O)NC(=O)[C@@H]1CCCN1C(=O)[C@H](CO)NC(=O)[C@H](C)NC(=O)[C@H](CC(=O)O)NC(=O)[C@H](CCC(=O)O)NC(=O)[C@H](CCC(=O)O)NC(=O)[C@@H]1CCCN1C(=O)[C@H](CCCCNC(=O)COCCOCCNC(=O)COCCOCCNC(=O)CC[C@H](NC(=O)CCCCCCCCCCCCCCCCC(=O)O)C(=O)O)NC(=O)[C@H](C)NC(=O)[C@@H]1CCCN1C(=O)[C@H](C)NC(=O)CC(C)C)C(=O)N[C@@H](CCC(N)=O)C(=O)N[C@@H](CCCNC(=N)N)C(=O)N[C@@H](Cc1ccc(O)cc1)C(=O)N[C@@H](Cc1ccc(O)cc1)C(=O)N[C@H](C(=O)N[C@@H](CO)C(=O)N[C@@H](CC(C)C)C(=O)N[C@@H](CCCNC(=N)N)C(=O)N[C@@H](Cc1c[nH]cn1)C(=O)N[C@@H](Cc1ccc(O)cc1)C(=O)N[C@@H](Cc1ccc(O)cc1)C(=O)N[C@@H](CC(N)=O)C(=O)N[C@@H](Cc1c[nH]c2ccccc12)C(=O)N[C@@H](CC(C)C)C(=O)N[C@H](C(=O)N[C@@H](CCCNC(=N)N)C(=O)N[C@@H](CCC(N)=O)C(=O)N[C@@H](CCCNC(=N)N)C(=O)N[C@@H](Cc1ccc(O)cc1)C(N)=O)[C@@H](C)O)C(C)C", "test system": "male beagle dog, plasma", "conditions": "subcutaneous, 5 nmol/kg", "measurement": "Tmax", "result": "32 h"}
{"SMILES": "CCN1CCN(Cc2ccc(Nc3nc4ccc(Oc5ccnc(NC(=O)C6CCN(C)CC6)c5)cc4n3C)cc2C(F)(F)F)CC1", "measurement": "pKa", "result": 8.8}
{"SMILES": "COc1cc(/C=C/c2cc(/C=C/c3ccc(O)c(OC)c3)n(-c3ccc(Cl)cc3Cl)n2)ccc1O", "target or system": "WRL68", "test": "cell growth or viability, MTT", "conditions": "48 h", "measurement": "CC50", "result": "> 99 µM"}
{"SMILES": "O=c1c(-c2ccc(O)cc2)coc2c([C@@H]3O[C@H](CO)[C@@H](O)[C@H](O)[C@H]3O)c(O)ccc12", "test system": "Caco-2", "conditions": "100 µg/mL, 2 h", "measurement": "Papp B→A", "result": "5.66 ×10⁻⁶ cm/s"}
{"SMILES": "NC/C(=C\\F)COc1cccc(Cn2c(=S)[nH]c(=O)c3[nH]cnc32)c1", "target or system": "ATP-dependent translocase ABCB1 (ABCB1, Homo sapiens, UniProt P08183)", "test": "transporter efflux, inhibitor", "conditions": "30 µM", "measurement": "inhibition", "result": "< 50%"}
{"SMILES": "COc1cc(/C=C/C(=O)/C=C/c2ccc(O)c(OC)c2)ccc1O", "target or system": "WRL68", "test": "cell growth or viability, MTT", "conditions": "3.2 µg/mL, 48 h", "measurement": "viability", "result": "11.5%"}
